# In BindingDB's records for doi:10.1021/acs.jmedchem.0c01126 (The University of Tokyo, 2020):
# Target: Probable G-protein coupled receptor 34 (Mus musculus, UniProt Q9R1K6)
# Assay: Agonist activity at mouse GPR34 expressed in HEK293 cells co-transfected with AP-TGFalpha/Galphaq/i1 assessed as induction of ectodomain shedding of membrane bound AP-TGFalpha after 1 hr by p-NPP substrate based microplate reader analysis
# In short: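 HEK293 cells transiently transfected with AP-TGFα, chimeric Gα and mouse GPR34 vectors, then treated with compound. Empty-vector cells (AP-TGFα plus chimeric Gα) served as background. Receptor-specific AP-TGFα release was taken after subtracting that background, and concentration-response curves gave EC50 and Emax. Mean and SEM of 3−8 independent experiments.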
# Chain of Probable G-protein coupled receptor 34 (Q9R1K6 whole entry, the tested form may be a part): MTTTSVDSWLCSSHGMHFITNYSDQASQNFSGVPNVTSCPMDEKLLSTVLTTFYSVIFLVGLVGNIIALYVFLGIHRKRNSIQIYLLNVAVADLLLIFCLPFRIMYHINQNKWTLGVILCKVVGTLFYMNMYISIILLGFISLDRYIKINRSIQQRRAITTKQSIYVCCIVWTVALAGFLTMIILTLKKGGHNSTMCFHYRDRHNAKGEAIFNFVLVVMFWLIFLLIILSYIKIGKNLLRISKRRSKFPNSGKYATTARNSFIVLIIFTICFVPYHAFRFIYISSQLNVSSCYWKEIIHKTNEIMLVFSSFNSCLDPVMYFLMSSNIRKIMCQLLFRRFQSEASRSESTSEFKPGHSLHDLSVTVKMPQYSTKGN
row,EC50 [µM],Compound
1,> 3.16,CCCCCCCC/C=C\CCCCCCCC(=O)OCCOP(=O)(O)OC[C@H](N)C(=O)O
2,> 3.16,CCCCCCCC/C=C\CCCCCCCC(=O)O[C@@H](C)COP(=O)(O)OC[C@H](N)C(=O)O
3,> 3.16,CCCCCCCCCCCOc1ccccc1CCC(=O)O[C@H]1CCOC[C@H]1OP(=O)(O)OC[C@H](N)C(=O)O
4,> 3.16,CCCCCCCCCCCOc1ccccc1CCC(=O)O[C@H]1COCC[C@@H]1OP(=O)(O)OC[C@H](N)C(=O)O

# Target: Putative P2Y purinoceptor 10 (Mus musculus, UniProt Q8BFU7)
# Sequence (Q8BFU7 whole entry, the tested form may be a part): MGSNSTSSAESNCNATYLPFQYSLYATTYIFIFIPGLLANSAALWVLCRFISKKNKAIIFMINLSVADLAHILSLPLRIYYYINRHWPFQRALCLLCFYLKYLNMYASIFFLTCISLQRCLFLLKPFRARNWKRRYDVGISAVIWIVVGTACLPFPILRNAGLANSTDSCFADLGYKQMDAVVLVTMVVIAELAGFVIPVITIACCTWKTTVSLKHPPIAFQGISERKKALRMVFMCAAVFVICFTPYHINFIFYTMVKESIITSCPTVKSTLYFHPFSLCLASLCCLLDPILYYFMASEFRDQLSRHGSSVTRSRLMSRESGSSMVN
# Assay: Agonist activity at mouse P2Y10 expressed in HEK293 cells co-transfected with AP-TGFalpha/Galphaq/i1 assessed as induction of ectodomain shedding of membrane bound AP-TGFalpha after 1 hr by p-NPP substrate based microplate reader analysis
# In short: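 Run the same way as the GPR34 shedding assay, but with a mouse P2Y10 expression vector in HEK293 cells alongside AP-TGFα and chimeric Gα. Receptor-specific AP-TGFα release was found by subtracting the empty-vector background. EC50 and Emax came from concentration-response curves. Mean and SEM of 3−8 independent experiments.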
row,EC50 [µM],Compound
1,> 3.16,CCCCCCCC/C=C\CCCCCCCC(=O)OC[C@@H](COC)OP(=O)(O)OC[C@H](N)C(=O)O
2,> 3.16,CCCCCCCC/C=C\CCCCCCCC(=O)OC[C@H](COC)OP(=O)(O)OC[C@H](N)C(=O)O
3,> 3.16,CCCCCCCC/C=C\CCCCCCCC(=O)OC[C@@H](COCC)OP(=O)(O)OC[C@H](N)C(=O)O
4,> 3.16,CCCCCCCC/C=C\CCCCCCCC(=O)OC[C@@H](COCCC)OP(=O)(O)OC[C@H](N)C(=O)O
5,> 3.16,COC[C@H](COC(=O)CCc1ccccc1OCc1cccc(Oc2ccccc2)c1)OP(=O)(O)OC[C@H](N)C(=O)O
6,> 3.16,CCOC[C@H](COC(=O)CCc1ccccc1OCc1cccc(Oc2ccccc2)c1)OP(=O)(O)OC[C@H](N)C(=O)O

# Target: G protein-coupled receptor 34a (Danio rerio, UniProt Q6XCC7)
# Sequence (Q6XCC7 1-389): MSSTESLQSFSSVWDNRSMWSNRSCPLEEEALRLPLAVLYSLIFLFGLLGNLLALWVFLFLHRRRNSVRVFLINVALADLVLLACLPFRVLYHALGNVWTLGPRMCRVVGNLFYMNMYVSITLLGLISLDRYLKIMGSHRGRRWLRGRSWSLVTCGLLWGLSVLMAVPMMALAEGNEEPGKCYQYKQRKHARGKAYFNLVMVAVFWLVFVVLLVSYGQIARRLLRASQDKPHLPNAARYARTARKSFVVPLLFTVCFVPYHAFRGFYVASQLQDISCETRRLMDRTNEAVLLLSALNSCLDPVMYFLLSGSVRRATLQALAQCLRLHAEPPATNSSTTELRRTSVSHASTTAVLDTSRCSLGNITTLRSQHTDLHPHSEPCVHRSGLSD
# Assay: Agonist activity at zebrafish GPR34 type a expressed in HEK293 cells co-transfected with AP-TGFalpha/Galphaq/i1 assessed as induction of ectodomain shedding of membrane bound AP-TGFalpha after 1 hr by p-NPP substrate based microplate reader analysis
row,EC50 [µM],Compound
1,> 3.16,CCOC[C@H](COC(=O)CCc1ccccc1OCc1cccc(Oc2ccccc2)c1)OP(=O)(O)OC[C@H](N)C(=O)O
